Data from ChEMBL document CHEMBL3400126, “Benzo-fused lactams from a diversity-oriented synthesis (DOS) library as inhibitors of scavenger receptor BI (SR-BI)-mediated lipid uptake” (Bioorg Med Chem Lett, 2015).
In brackets after ≈: the same amount, converted by molar mass. Activity calls are given as the source filed them. The rule behind the calls is not given here.

Legend:
[1] = molecular target: T1, Scavenger receptor class B member 1 (Mus musculus, UniProt Q61009); assay: Inhibition of mouse SR-B1 overexpressed in CHO cells assessed as inhibition of transfer of the fluorescent lipid DiI from HDL particles to cells after 3 hrs; assay type: cell-based
T1 sequence (Q61009 whole entry): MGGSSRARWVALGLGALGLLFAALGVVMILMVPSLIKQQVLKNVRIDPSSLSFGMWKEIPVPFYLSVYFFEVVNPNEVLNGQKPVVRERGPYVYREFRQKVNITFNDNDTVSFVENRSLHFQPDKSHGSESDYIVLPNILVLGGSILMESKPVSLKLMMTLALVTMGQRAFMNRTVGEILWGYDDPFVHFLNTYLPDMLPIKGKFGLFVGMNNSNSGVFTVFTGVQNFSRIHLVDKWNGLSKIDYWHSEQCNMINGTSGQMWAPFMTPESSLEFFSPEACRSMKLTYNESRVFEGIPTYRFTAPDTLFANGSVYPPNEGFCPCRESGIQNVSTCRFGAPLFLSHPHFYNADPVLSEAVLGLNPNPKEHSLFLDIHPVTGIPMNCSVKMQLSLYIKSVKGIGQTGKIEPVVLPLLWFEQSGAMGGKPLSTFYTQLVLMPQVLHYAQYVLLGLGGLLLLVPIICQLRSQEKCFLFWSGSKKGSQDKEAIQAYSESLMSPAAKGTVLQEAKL
In short: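 Primary assay: uptake of fluorescent lipid DiI from DiI-labeled HDL particles into IdlA[mSR-BI] cells, i.e. CHO cells overexpressing mouse SR-BI. Read-out is cell-associated DiI fluorescence. Compounds that quenched DiI-HDL fluorescence in a dose-dependent manner were excluded by counterscreen. 1 μM BLT-1 served as positive control.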

[2] = test system: CHO; assay: Cytotoxicity against CHO cells after 24 hrs by CellTiterGlo assay; assay type: cell-based, Cricetulus griseus; conditions: chinese hamster
In short: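 IdlA[mSR-BI] cells (CHO overexpressing mouse SR-BI) incubated with compound for 24 h; cellular ATP levels read by CellTiter-Glo luminescence.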

[3] = Aqueous solubility of the compound in PBS at pH 7.4 with 1 % DMSO after 24 hrs by UPLC-MS analysis; assay type: physicochemical; conditions: for solubility: buffer, pH 7.4, 24 h; for solubility at 24 h: PBS with 1% DMSO, pH 7.4
[4] = molecular target: T2, Scavenger receptor class B member 1 (Mus musculus) (UniProt Q61009); assay: Inhibition of mouse SR-B1 overexpressed in CHO cells assessed as inhibition of transfer of the fluorescent lipid DiI from HDL particles to cells at 1 uM after 3 hrs; assay type: cell-based
T2 sequence (whole entry): T1 sequence (Q61009 whole entry)

[5] = molecular target: T1, Scavenger receptor class B member 1; assay: Activity at mouse SR-B1 overexpressed in CHO cells assessed as enhancement of binding of ALexa-488-labeled HDL particles to cells after 3 hrs
[6] = Stability in mouse plasma assessed as compound remaining at 5 uM after 5 hrs by UPLC-MS analysis; assay type: ADME, cell-free; conditions: read-out: Stability
In short: (§1)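 Compound incubated 5 h in human or mouse plasma; percent parent remaining determined.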

[7] = molecular target: T2, Scavenger receptor class B member 1 (Mus musculus); assay: Inhibition of mouse SR-B1 overexpressed in CHO cells assessed as inhibition of receptor-mediated Alexa-594-labeled transferrin endocytosis up to 35 uM; assay type: cell-based
In short: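 Receptor-mediated endocytosis in IdlA[mSR-BI] cells followed by uptake of Alexa-594-labeled transferrin, compound tested at concentrations up to 35 μM.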

[8] = Stability in human liver microsomes assessed as compound remaining at 1 uM after 1 hr by UHPLC-MS analysis; assay type: ADME; conditions: read-out: Stability
In short: (§2)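 Compound incubated 1 h with mouse or human liver microsomes; percent parent remaining determined.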

[9] = molecular target: T1, Scavenger receptor class B member 1; assay: (§3) Inhibition of mouse SR-B1 overexpressed in CHO cells assessed as inhibition of [3H]cholesteryl ester uptake into cells after 2 to 3 hrs by liquid scintillation counting; assay type: cell-based
In short: (§4)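 IdlA[mSR-BI] cells exposed to HDL carrying [³H]-labeled cholesteryl oleate ester; cellular uptake of [³H]CE measured across a compound dilution series, IC₅₀ from dose-response curve.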

[10] = Plasma protein binding in human at 5 uM after 5 hrs by equilibrium dialysis; assay type: ADME, cell-free; conditions: read-out: PPB (converted)
In short: (§5)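 Fraction bound to plasma proteins measured separately in human and mouse plasma.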

[11] = Plasma protein binding in mouse at 5 uM after 5 hrs by equilibrium dialysis; assay type: ADME, cell-free; conditions: read-out: PPB (converted); in short: as §5
[12] = molecular target: L-type calcium channel (Homo sapiens, UniProt O60840+Q01668+Q13698+Q13936); assay: Inhibition of L-type calcium channel (unknown origin) at 10 uM
[13] = Stability in human plasma assessed as compound remaining at 5 uM after 5 hrs by UPLC-MS analysis; assay type: ADME, cell-free; conditions: read-out: Stability; in short: as §1
[14] = Stability in mouse liver microsomes assessed as compound remaining at 1 uM after 1 hr by UHPLC-MS analysis; assay type: ADME; conditions: read-out: Stability; in short: as §2
[15] = molecular target: T2, Scavenger receptor class B member 1 (Mus musculus); assay: as §3; assay type: cell-based; in short: as §4

Row | SMILES | IC50 [1] [nM] | Activity [2] | also measured
1 | CCCCCCC1CCC/C1=N\NC(N)=S (centres undefined) | – | – | inhibition [4]: > 70%
2 | CC(C)NC(=O)Nc1ccc2c(c1)C(=O)N([C@H](C)CO)C[C@@H](C)[C@H](CN(C)S(=O)(=O)c1ccc(Cl)cc1)O2 | – | Non-toxic | EC50 [5]: 400 nM; remaining at 5 h, 5 µM [6]: > 99%; inhibition [7]: inactive; remaining at 1 h, 1 µM [8]: 10%; IC50 [9]: 250 nM; fraction unbound at 5 h, 5 µM [10]: 0.055; fraction unbound at 5 h, 5 µM [11]: 0.053; inhibition at 10 µM [12]: 19%; remaining at 5 h, 5 µM [13]: > 99%; solubility at 24 h [3]: 79 µM (≈ 44.8 µg/mL); remaining at 1 h, 1 µM [14]: 25%
3 | COc1c(NC(=O)C(=O)c2ccc(OCCN3CCOCC3)c3ccccc23)cc(C(C)(C)C)cc1NS(C)(=O)=O [ITX-5061] | – | – | IC50 [9]: 770 nM
4 | COCC(=O)n1ccc2cc(-c3csc(NC(=O)c4cc(OC)cc(OC)c4)n3)ccc21 | – | – | inhibition [15]: Active; solubility at 24 h [3]: 0.57 µM (≈ 0.257 µg/mL)
5 | Cc1noc(C)c1NC(=O)Nc1ccc2c(c1)C(=O)N([C@H](C)CO)C[C@@H](C)[C@H](CN(C)S(=O)(=O)c1ccc(Cl)cc1)O2 | 7100 | Non-toxic | –
6 | C[C@H](C(=O)NC1CCCC1)N(C(=O)Cn1nnc(-c2ccc3c(c2)OCO3)n1)C1CCCCC1 | – | – | IC50 [9]: 5 nM
7 | C[C@@H]1CN([C@H](C)CO)C(=O)c2cc(NS(C)(=O)=O)ccc2O[C@H]1CN(C)S(=O)(=O)c1ccc(Cl)cc1 | 1600 | Non-toxic | –
8 | C[C@@H]1CN([C@H](C)CO)C(=O)c2cc(NC(=O)CCC(F)(F)F)ccc2O[C@H]1CN(C)S(=O)(=O)c1ccc(Cl)cc1 | 260 | Non-toxic | –
9 | C[C@@H]1CN([C@H](C)CO)C(=O)c2cc(NC(=O)C3CCOCC3)ccc2O[C@H]1CN(C)S(=O)(=O)c1ccc(Cl)cc1 | > 25000 | Non-toxic | –
10 | Cc1noc(C)c1S(=O)(=O)Nc1ccc2c(c1)C(=O)N([C@H](C)CO)C[C@@H](C)[C@H](CN(C)S(=O)(=O)c1ccc(Cl)cc1)O2 | 190 | Non-toxic | –

More lines, main results first:

Row | IC50 [1] [nM] | SMILES | Activity [2] | also measured
11 | 180 | C[C@@H]1CN([C@H](C)CO)C(=O)c2cc(NC(=O)Cc3cn(C)c4ccccc34)ccc2O[C@H]1CN(C)S(=O)(=O)c1ccc(Cl)cc1 | Non-toxic | solubility [3]: 0.1 µM (≈ 0.0653 µg/mL)
12 | 2400 | C[C@@H]1CN([C@H](C)CO)C(=O)c2cc(NC(=O)Cc3cn(C)c4ccccc34)ccc2O[C@H]1CN(C)S(=O)(=O)c1cccs1 | Non-toxic | –
13 | 6400 | C[C@@H]1CN([C@H](C)CO)C(=O)c2cc(NC(=O)Cc3cn(C)c4ccccc34)ccc2O[C@H]1CN(C)S(=O)(=O)c1cn(C)cn1 | Non-toxic | solubility [3]: 79 µM (≈ 49.2 µg/mL)
14 | 4900 | C[C@@H]1CN([C@H](C)CO)C(=O)c2cc(NC(=O)Cc3cn(C)c4ccccc34)ccc2O[C@H]1CN(C)C(=O)Nc1ccccc1 | Non-toxic | –
15 | 560 | C[C@@H]1CN([C@H](C)CO)C(=O)c2cc(NC(=O)Cc3cn(C)c4ccccc34)ccc2O[C@H]1CN(C)S(=O)(=O)c1ccc(F)cc1 | Non-toxic | –
